In brackets after ≈: the same amount, converted by molar mass.
System: not listed separately
Assay: Toxicity against Brine shrimp nauplii after 24 hrs
Type: organism-based
Conditions: artemia salina, in vivo; read-out: ED50
Method in brief: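 Artemia salina nauplii hatched 38 h in sterile brine (sea salt 38 g/L, pH 8.5) under aeration; 10 nauplii per vial exposed to graded compound concentrations in 5 mL final volume, 37 °C, 24 h under incandescent light. Survivors counted; percent lethality versus vehicle-treated controls; ED50 from probit analysis; podophyllotoxin positive control.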
`Cc1ccc(/C=C/C(=O)c2ccccc2NC(=O)NS(=O)(=O)c2ccc(C)cc2)cc1` gave an LC50 at 24 h of 15.3 µg/mL (≈ 35.2 µM).
Work on `Cc1ccc(S(=O)(=O)NC(=O)Nc2ccccc2C(=O)/C=C/c2ccc(Cl)cc2Cl)cc1` yielded an LC50 at 24 h of 8.34 µg/mL (≈ 17 µM).
Work on `Cc1ccc(S(=O)(=O)NC(=O)Nc2ccccc2C(=O)/C=C/c2cccnc2)cc1` yielded an LC50 at 24 h of 14.1 µg/mL (≈ 33.4 µM).

System: Bacillus subtilis
Assay: Antibacterial activity against Bacillus subtilis NCIM 2063 after 24 hrs by agar well diffusion assay
Type: functional
Conditions: NCIM 2063, 24 h
Method in brief: (§1)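 Agar well diffusion per NCCLS; NCIM standard strains. Nutrient agar seeded with 0.1 mL bacterial suspension in sterile 0.85% saline at 10⁵ CFU/mL. Plates in triplicate, 37 0.5 °C, 24 h. MIC taken as lowest concentration giving complete growth inhibition.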
`Cc1ccc(/C=C/C(=O)c2ccccc2NC(=O)NS(=O)(=O)c2ccc(C)cc2)cc1` gave an MIC of 256 µg/mL (≈ 589 µM).
`Cc1ccc(S(=O)(=O)NC(=O)Nc2ccccc2C(=O)/C=C/c2ccc(Cl)cc2Cl)cc1` gave an MIC of 16 µg/mL (≈ 32.7 µM).
For `Cc1ccc(S(=O)(=O)NC(=O)Nc2ccccc2C(=O)/C=C/c2cccnc2)cc1`, the MIC was 128 µg/mL (≈ 304 µM).

System: Staphylococcus aureus
Assay: Antibacterial activity against Staphylococcus aureus NCIM 2079 after 24 hrs by agar well diffusion assay
Type: functional
Conditions: NCIM 2079, 24 h
Method in brief: as §1
`Cc1ccc(/C=C/C(=O)c2ccccc2NC(=O)NS(=O)(=O)c2ccc(C)cc2)cc1` gave an MIC of 128 µg/mL (≈ 295 µM).
For `Cc1ccc(S(=O)(=O)NC(=O)Nc2ccccc2C(=O)/C=C/c2ccc(Cl)cc2Cl)cc1`, the MIC was 32 µg/mL (≈ 65.4 µM).
Compound `Cc1ccc(S(=O)(=O)NC(=O)Nc2ccccc2C(=O)/C=C/c2cccnc2)cc1` has an MIC of 128 µg/mL (≈ 304 µM).

System: Micrococcus luteus
Assay: Antibacterial activity against Micrococcus luteus NCIM 2155 after 24 hrs by agar well diffusion assay
Type: functional
Conditions: NCIM 2155, 24 h
Method in brief: as §1
With `Cc1ccc(/C=C/C(=O)c2ccccc2NC(=O)NS(=O)(=O)c2ccc(C)cc2)cc1` the MIC was 256 µg/mL (≈ 589 µM).
For `Cc1ccc(S(=O)(=O)NC(=O)Nc2ccccc2C(=O)/C=C/c2ccc(Cl)cc2Cl)cc1`, the MIC was 64 µg/mL (≈ 131 µM).
Work on `Cc1ccc(S(=O)(=O)NC(=O)Nc2ccccc2C(=O)/C=C/c2cccnc2)cc1` yielded an MIC of 128 µg/mL (≈ 304 µM).

System: Pseudomonas aeruginosa
Assay: Antibacterial activity against Pseudomonas aeruginosa NCIM 2036 after 24 hrs by agar well diffusion assay
Type: functional
Conditions: NCIM 2036, 24 h
Method in brief: as §1
`Cc1ccc(/C=C/C(=O)c2ccccc2NC(=O)NS(=O)(=O)c2ccc(C)cc2)cc1` showed an MIC of 256 µg/mL (≈ 589 µM).
`Cc1ccc(S(=O)(=O)NC(=O)Nc2ccccc2C(=O)/C=C/c2ccc(Cl)cc2Cl)cc1` showed an MIC of 16 µg/mL (≈ 32.7 µM).
In the case of `Cc1ccc(S(=O)(=O)NC(=O)Nc2ccccc2C(=O)/C=C/c2cccnc2)cc1`, the MIC was 128 µg/mL (≈ 304 µM).

System: Klebsiella pneumoniae
Assay: Antibacterial activity against Klebsiella pneumoniae NCIM 5082 after 24 hrs by agar well diffusion assay
Type: functional
Conditions: NCIM 5082, 24 h
Method in brief: as §1
With `Cc1ccc(/C=C/C(=O)c2ccccc2NC(=O)NS(=O)(=O)c2ccc(C)cc2)cc1` the MIC was 256 µg/mL (≈ 589 µM).
For `Cc1ccc(S(=O)(=O)NC(=O)Nc2ccccc2C(=O)/C=C/c2ccc(Cl)cc2Cl)cc1`, the MIC was 64 µg/mL (≈ 131 µM).
In the case of `Cc1ccc(S(=O)(=O)NC(=O)Nc2ccccc2C(=O)/C=C/c2cccnc2)cc1`, the MIC was 128 µg/mL (≈ 304 µM).

System: Escherichia coli
Assay: Antibacterial activity against Escherichia coli NCIM 2065 after 24 hrs by agar well diffusion assay
Type: functional
Conditions: NCIM 2065, 24 h
Method in brief: as §1
With `Cc1ccc(/C=C/C(=O)c2ccccc2NC(=O)NS(=O)(=O)c2ccc(C)cc2)cc1` the MIC was 256 µg/mL (≈ 589 µM).
With `Cc1ccc(S(=O)(=O)NC(=O)Nc2ccccc2C(=O)/C=C/c2ccc(Cl)cc2Cl)cc1` the MIC was 32 µg/mL (≈ 65.4 µM).
Work on `Cc1ccc(S(=O)(=O)NC(=O)Nc2ccccc2C(=O)/C=C/c2cccnc2)cc1` yielded an MIC of 128 µg/mL (≈ 304 µM).

System: Proteus vulgaris
Assay: Antibacterial activity against Proteus vulgaris NCIM 2813 after 24 hrs by agar well diffusion assay
Type: functional
Conditions: NCIM 2813, 24 h
Method in brief: as §1
Compound `Cc1ccc(/C=C/C(=O)c2ccccc2NC(=O)NS(=O)(=O)c2ccc(C)cc2)cc1` has an MIC of 256 µg/mL (≈ 589 µM).
Work on `Cc1ccc(S(=O)(=O)NC(=O)Nc2ccccc2C(=O)/C=C/c2ccc(Cl)cc2Cl)cc1` yielded an MIC of 64 µg/mL (≈ 131 µM).
In the case of `Cc1ccc(S(=O)(=O)NC(=O)Nc2ccccc2C(=O)/C=C/c2cccnc2)cc1`, the MIC was 128 µg/mL (≈ 304 µM).

System: Candida albicans
Assay: Antifungal activity against Candida albicans NCIM 3102 after 48 hrs by agar well diffusion assay
Type: functional
Conditions: NCIM 3102, 48 h
Method in brief: (§2)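 Fungal spore suspensions in sterile distilled water set to final 10⁶ CFU/mL; 0.1 mL spread on Potato-Dextrose-Agar. NCCLS agar well diffusion with NCIM standard strains: 6 mm wells given 0.1 mL compound diluted in 1% DMSO, final 16 to 512 µg/mL. Triplicate plates held 48 h at 28 0.2 °C. MIC is lowest concentration fully inhibiting growth.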
Work on `Cc1ccc(/C=C/C(=O)c2ccccc2NC(=O)NS(=O)(=O)c2ccc(C)cc2)cc1` yielded an MIC of 256 µg/mL (≈ 589 µM).
With `Cc1ccc(S(=O)(=O)NC(=O)Nc2ccccc2C(=O)/C=C/c2ccc(Cl)cc2Cl)cc1` the MIC was 64 µg/mL (≈ 131 µM).
Work on `Cc1ccc(S(=O)(=O)NC(=O)Nc2ccccc2C(=O)/C=C/c2cccnc2)cc1` yielded an MIC of 128 µg/mL (≈ 304 µM).

System: Aspergillus niger
Assay: Antifungal activity against Aspergillus niger NCIM 548 after 48 hrs by agar well diffusion assay
Type: functional
Conditions: NCIM 548, 48 h
Method in brief: as §2
Work on `Cc1ccc(/C=C/C(=O)c2ccccc2NC(=O)NS(=O)(=O)c2ccc(C)cc2)cc1` yielded an MIC of 256 µg/mL (≈ 589 µM).
For `Cc1ccc(S(=O)(=O)NC(=O)Nc2ccccc2C(=O)/C=C/c2ccc(Cl)cc2Cl)cc1`, the MIC was 64 µg/mL (≈ 131 µM).
With `Cc1ccc(S(=O)(=O)NC(=O)Nc2ccccc2C(=O)/C=C/c2cccnc2)cc1` the MIC was 128 µg/mL (≈ 304 µM).

System: Aspergillus oryzae
Assay: Antifungal activity against Aspergillus oryzae NCIM 643 after 48 hrs by agar well diffusion assay
Type: functional
Conditions: NCIM 643, 48 h
Method in brief: as §2
`Cc1ccc(/C=C/C(=O)c2ccccc2NC(=O)NS(=O)(=O)c2ccc(C)cc2)cc1` showed an MIC of 256 µg/mL (≈ 589 µM).
With `Cc1ccc(S(=O)(=O)NC(=O)Nc2ccccc2C(=O)/C=C/c2ccc(Cl)cc2Cl)cc1` the MIC was 64 µg/mL (≈ 131 µM).
`Cc1ccc(S(=O)(=O)NC(=O)Nc2ccccc2C(=O)/C=C/c2cccnc2)cc1` gave an MIC of 128 µg/mL (≈ 304 µM).

System: Penicillium chrysogenum
Assay: Antifungal activity against Penicillium chrysogenum NCIM 738 after 48 hrs by agar well diffusion assay
Type: functional
Conditions: NCIM 738, 48 h
Method in brief: as §2
Compound `Cc1ccc(/C=C/C(=O)c2ccccc2NC(=O)NS(=O)(=O)c2ccc(C)cc2)cc1` has an MIC of 256 µg/mL (≈ 589 µM).
`Cc1ccc(S(=O)(=O)NC(=O)Nc2ccccc2C(=O)/C=C/c2ccc(Cl)cc2Cl)cc1` showed an MIC of 64 µg/mL (≈ 131 µM).
`Cc1ccc(S(=O)(=O)NC(=O)Nc2ccccc2C(=O)/C=C/c2cccnc2)cc1` gave an MIC of 128 µg/mL (≈ 304 µM).

System: Bacillus pumilus
Assay: Antibacterial activity against Bacillus pumilus NCIM 2327 after 24 hrs by agar well diffusion assay
Conditions: NCIM 2327, 24 h
With `Cc1ccc(/C=C/C(=O)c2ccccc2NC(=O)NS(=O)(=O)c2ccc(C)cc2)cc1` the MIC was 256 µg/mL (≈ 589 µM).
Work on `Cc1ccc(S(=O)(=O)NC(=O)Nc2ccccc2C(=O)/C=C/c2ccc(Cl)cc2Cl)cc1` yielded an MIC of 32 µg/mL (≈ 65.4 µM).
Compound `Cc1ccc(S(=O)(=O)NC(=O)Nc2ccccc2C(=O)/C=C/c2cccnc2)cc1` has an MIC of 128 µg/mL (≈ 304 µM).

From ChEMBL document CHEMBL1938268, “Synthesis, characterization and in vitro biological evaluation of some novel diarylsulfonylureas as potential cytotoxic and antimicrobial agents” (Bioorg Med Chem Lett, 2012)
